Shown are actives, neighbours in structure and some others; about 2.3% of the full set was active somewhere.
PGC1a acetyl inh: inhibitors of PGC1a acetylation signal, primary screen, cell-based, U2OS, AlphaScreen, inhibitor mode. 350,000 compounds, 0.17% hits. inhibition, % at 15.6 µM. AlphaScreen anti-acetyl-lysine; with virally co-expressed GCN5 acetyltransferase;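 active means every replicate shows inhibition of at least 40%; inconclusive means mean inhibition at least 40% but some replicate below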;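 further: 0% = neutral control wells and 100% = positive control wells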
FN deposit inh: inhibitors of fibronectin matrix deposition, primary screen, AH1F cells, Alexa488-fibronectin fluorescence, plate reader | AH1F fibroblasts, overnight | inhibition, % at 12.6 µM | AID 743247, 2014 | 350,000 compounds, 0.086% hits;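 active means mean inhibition across replicates of 30% or more, regardless of how many single replicates reach that level; inconclusive means mean under 30% yet at least half of replicates reach 30%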;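 further: positive control wells lacked labelled fibronectin entirely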
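Assay system: AH1F fibroblasts assembling fluorescent fibronectin matrix; Amount: 10000 AH1F cells per well; Buffer or medium: DMEM, 2% serum; Probe or stimulus: Alexa488-fibronectin, 24 nM final in well; Doses: single compound dose, delivered by pin transfer; Incubation: 1 h adhesion, overnight exposure; Measured by: fluorescence 485/525 nm; Read-out: fibronectin deposition inhibition.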
Env fusion inh: inhibitors of HIV-1 Env-driven cell-cell fusion, primary screen, HeLa-JRFL effector, CEM21 target cells, luciferase | inhibition, % at 12.3 µM | 360,000 compounds, 1.1% hits | AID 651610, 2012;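 active means mean replicate inhibition score of at least 50 and every replicate individually at or above 50; inconclusive means only one of the two criteria met; inactive means mean below 50 and not all replicates reaching 50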;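 further: 0% = plate neutral controls and 100% = maraviroc near 300 nM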
PAX8 inh HTS: inhibitors of PAX8-driven TPO luciferase reporter, primary screen, RMG-I cells, single concentration. 360,000 compounds, 1.2% hits. AID 652154, 2013. SteadyGlo, 24 h. inhibition, % at 12.6 µM;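 active means mean replicate inhibition at least 60% with every replicate also reaching 60%; inconclusive means only one of the two criteria is met; inactive means mean below 60% and not all replicates reaching 60%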;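 further: luciferase light reporting Pax8 driven TPO promoter activity; plate controls were median of neutral control wells for no effect and mitoxantrone controls for full effect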
EWS-Fli block: EWS/Fli-driven NR0B1 reporter inhibitors, primary screen, A673 cells, NR0B1 luciferase, luminescence, MLPCN library; viability-normalised; 350,000 compounds, 0.67% hits; inhibition, % at 12.6 µM;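 active means mean inhibition of at least 50% after viability correction, with every replicate also passing that limit; inconclusive means mean reaches 50% but only one of two replicates passes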;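 further: firefly luciferase signal divided by Alamar Blue viability fluorescence both relative to DMSO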
CFTR F508del cor: F508del CFTR correction, initial screen, CFBE line, single point; 350,000 compounds, 0.36% hits; CFBE cells, YFP halide quenching; stimulated with forskolin plus potentiator P3; % fluorescence drop versus neutral controls; activity (quench increase), % at 7.58 µM;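 active means mean added fluorescence quench of at least 8% versus neutral control, with both replicates also reaching 8%; inconclusive means only one of the mean or replicate conditions met; inactive means mean below 8% and not both replicates reaching 8%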;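 further: cells transiently co-express mutant CFTR-F508del with the halide-sensitive YFP; corrector assay measuring rescue of mutant channel to the surface after 24 h compound exposure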
* = called active by the depositor; ? = inconclusive; . = not tested or not shown; [ ] = dose if it differs, or a comment.

SMILES	PGC1a acetyl inh	FN deposit inh	Env fusion inh	PAX8 inh HTS	EWS-Fli block	CFTR F508del cor
Cc1noc(C)c1S(=O)(=O)N(C)C[C@H]1OCCCC[C@H](C)Oc2ccc(NS(=O)(=O)c3ccccc3)cc2C(=O)N([C@H](C)CO)C[C@H]1C	-6	-1	.	19	-5	0
Cc1ccc(OCC(=O)Nc2ccccc2-c2ccccc2NC(=O)COc2ccc(C)cc2)cc1	.	7	91*	-11	.	.
O=[N+]([O-])c1cccc(S(=O)(=O)Nc2nc3ccccc3nc2Nc2cccc(S(=O)(=O)N3CCCCC3)c2)c1	.	7	72*	9	22	.
C[C@H]1CN([C@@H](C)CO)C(=O)c2cc(-c3ccc(C(=O)N(C)C)cc3)cnc2O[C@@H]1CN(C)C(=O)c1ccncc1	2	-4	-5[16.7 µM]	17	6	0
C[C@H](CO)N1C[C@H](C)[C@H](CN(C)C(=O)Cc2ccccn2)Oc2ncc(-c3ccncc3)cc2C1=O	11	.	-5[16.7 µM]	.	-12	-2
C[C@@H]1CN([C@@H](C)CO)C(=O)c2cc(C3=CCCC3)cnc2O[C@H]1CN(C)Cc1cccnc1	-5	-11	-3[16.7 µM]	.	-8	-4
CC(C)Oc1ccc(/C=N/NC(=O)c2ccc(N(Cc3ccccc3)S(C)(=O)=O)cc2)cc1	.	6	1	1	-12	2
Cc1nn(-c2ccccc2)c2nc(N)c(C#N)c(-c3ccc(O)c(O)c3)c12	-17	9	2	6	15	2
CCc1ccc2c(c1)NC(=O)C2(C)Cc1ccc(F)cc1 (stereo not drawn)	.	6	-13	-13	-4	-1
C[C@H](CO)N1C[C@H](C)[C@@H](CN(C)C(=O)CCN(C)C)OCc2ccccc2-c2c(n(C)c3ccccc23)C1=O	10	3	50[16.7 µM]	65*	-4	7
O=C(CSc1nc(-c2ccccc2)c(-c2ccccc2)[nH]1)NCc1ccco1	10	4	70*	.	.	.
COc1ccccc1NC(=O)CSc1nnc(CC(=O)Nc2cccc(C(F)(F)F)c2)n1C	12	8	-70	.	.	.
O=C(NCCc1ccccc1)N1c2ccccc2Sc2ccccc21	1	-13	60*	11	.	.
Cc1ccc(O)c(-c2cc(C(=O)Nc3ccc(S(=O)(=O)N4CC(C)OC(C)C4)cc3)[nH]n2)c1 (stereo not drawn)	-20	0	-41	22	.	.
COC(=O)C[C@@H]1CC[C@H]2[C@H](COc3ccc(NS(=O)(=O)c4ccc(F)cc4)cc3C(=O)N2C)O1	6	0	10[16.7 µM]	-4	5	-3
C[C@H](CO)N1C[C@H](C)[C@H](CN(C)Cc2ccc(C(F)(F)F)cc2)OCCCC[C@H](C)Oc2ccc(NC(=O)Cc3ccccc3)cc2C1=O	-13	.	72*[16.7 µM]	110*	4	3
Cc1ccc(-c2ccc3c(c2)O[C@@H](CN(C)C(=O)Nc2ccccc2)[C@@H](C)CN([C@H](C)CO)S3(=O)=O)cc1	-3	5	29[16.7 µM]	68*	-19	2
COc1cc(/C=C2\CCC/C(=C\c3ccc(O)c(OC)c3)C2=O)ccc1O	28	11	-10	35	77*	-3
O=C(C[C@@H]1CC[C@H]2[C@@H](COC[C@@H](O)CN2Cc2ccc(Cl)cc2)O1)Nc1nccs1	2	-1	.	-5	-2	4
Cc1ccc(S(=O)(=O)Nc2ccc3c(c2)C(=O)N([C@@H](C)CO)C[C@@H](C)[C@@H](CN(C)S(=O)(=O)c2ccc(C)cc2)OCCCC[C@@H](C)O3)cc1	-9	8	-67[16.7 µM]	66*	0	-2
C=CCn1c(C)cc(C(=O)CN2NS(=O)(=O)c3ccccc3C2=O)c1C	.	4	-56	-55	45	3
COc1cccc(-c2nc(-c3ccccn3)no2)c1	.	2	-5	70*	.	.
C[C@@H]1CN([C@@H](C)CO)C(=O)Cc2cc(NC(=O)Nc3ccc(C(F)(F)F)cc3)ccc2O[C@@H]1CN(C)S(=O)(=O)c1ccc(F)cc1	-9	.	-59[16.7 µM]	29	0	5
Cc1cccc(NC(=O)c2onc3c2CCCC3)n1	6	6	.	31	71*	-2
CO[C@H]1CN(C)C(=O)c2cc(NC(C)=O)ccc2OC[C@@H](C)N(C(=O)CN2CCOCC2)C[C@H]1C	15	31*	-1[16.7 µM]	.	-7	2
SMILES	PGC1a acetyl inh	FN deposit inh	Env fusion inh	PAX8 inh HTS	EWS-Fli block	CFTR F508del cor
CCCCC(=O)OCC(=O)C1(O)Cc2c(O)c3c(c(O)c2C(OC2CC(NC(=O)C(F)(F)F)C(O)C(C)O2)C1)C(=O)c1c(OC)cccc1C3=O (stereo not drawn)	-4	-1	15	-40	45	3
COCCNC(=O)CCc1c(C)nc2c(c(C)nn2-c2ccc(C)c(C)c2)c1C	78*	4	15	1	4	-4
CCCS(=O)(=O)N1CCCC(C(=O)NCCCOC(C)C)C1 (stereo not drawn)	64*	.	.	.	.	.
COc1ccc(NC(=O)COc2cc(C)cc(C)c2)cc1S(=O)(=O)N1CCCCC1	-6	-1	61*	53	50	3
Cn1c(CN2CCCC2)nc2cc(NC(=O)COc3ccc(Cl)cc3)ccc21	52*	.	.	.	-3	5
COc1cc([C@@H]2c3cc4c(cc3[C@H](O)[C@H]3COC(=O)[C@H]23)OCO4)cc(OC)c1OC	-2	-30	.	95*	72*	-1
COCC(=O)Nc1ccc2c(c1)C(=O)N(C)[C@@H]1CC[C@H](CC(=O)NCc3ccccc3F)O[C@H]1CO2	4	-9	-29[16.7 µM]	-20	7	1
COc1ccc(NC(=O)Nc2ccc3c(c2)CC(=O)N([C@@H](C)CO)C[C@@H](C)[C@H](CN(C)S(=O)(=O)c2c(C)noc2C)O3)cc1	2	.	-22[16.7 µM]	-22	-3	1
OCC1OC(n2cnc3c(/C=C(\O)c4ccccc4)ncnc32)C(O)C1O (stereo not drawn)	-6	.	55*	6	-64	3
c1ccc(CCn2cccc2)nc1	-10	.	59*	5	1	1
COc1ccccc1NC(=O)N1CC(=O)N2[C@H](CO)[C@@H](c3ccc(C#Cc4ccc(F)cc4)cc3)[C@@H]2C1	-13	.	.	.	.	6
Cc1ccc2c(c1)N(C)/C(=C/c1cccc[n+]1C)S2	.	-13	40	79*	41	1
C=CC(=O)N=c1sc2ccccc2n1-c1ccccc1	8	-7	-66	92*	4	5
O=C(O)C[C@@H]1CC[C@@H](NC(=O)c2ccncc2)[C@H](CO)O1	10	-3	63*[16.7 µM]	-12	-7	-1
CO[C@H]1CN(C)C(=O)c2ccc(NC(=O)C3CC3)cc2OC[C@H](C)N(CC2CC2)C[C@@H]1C	1	-8	.	4	-10	2
C[C@@H]1CN([C@@H](C)CO)C(=O)c2cc(NS(=O)(=O)c3ccc(F)cc3)ccc2O[C@@H]1CN(C)C(=O)Nc1ccc(C(F)(F)F)cc1	3	.	2[16.7 µM]	71*	-7	1

Bioassay records as filed in PubChem BioAssay.
